According to ChEMBL document CHEMBL1629498, “The synthesis of phenylalanine-derived C5-substituted rhodanines and their activity against selected methicillin-resistant Staphylococcus aureus (MRSA) strains” (2010):
Converted amounts (≈) assume the structure as drawn.

Assays:
Assay type in all cases: functional
[1] = system: Staphylococcus aureus; test: Antibacterial activity against methicillin resistant Staphylococcus aureus ATCC 34404 by microdilution method
How it was run: (§1)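 Broth microdilution MIC in cation-adjusted Mueller Hinton II broth. Compounds were made up at 2 mg/mL (starting solution) in DMF plus broth, with DMF ≤0.5% of media, then serially diluted in broth. Inoculum was a 0.5 McFarland suspension, 0.2 mL diluted into 40 mL broth and added to wells. Drug-free controls were included. MIC was the well with no turbidity versus controls; each strain was tested at least in triplicate.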

[2] = system: Staphylococcus aureus; test: Antibacterial activity against methicillin resistant Staphylococcus aureus ATCC 700787 by microdilution method; how it was run: as §1
[3] = system: Staphylococcus aureus; test: Antibacterial activity against methicillin resistant Staphylococcus aureus ATCC 700698 by microdilution method; how it was run: as §1
[4] = system: Staphylococcus aureus; test: Antibacterial activity against methicillin resistant Staphylococcus aureus ATCC BAA-39 by microdilution method; how it was run: as §1
[5] = system: Staphylococcus aureus; test: Antibacterial activity against methicillin resistant Staphylococcus aureus ATCC BAA-1680 by microdilution method; how it was run: as §1

Compound | MIC [1] | MIC [2] | MIC [3] | MIC [4] | MIC [5]
O=C(O)CN1C(=O)/C(=C/c2ccc(Cl)c(Cl)c2)SC1=S | 125 µg/mL (≈ 359 µM) | 125 µg/mL (≈ 359 µM) | 125 µg/mL (≈ 359 µM) | 125 µg/mL (≈ 359 µM) | 125 µg/mL (≈ 359 µM)
O=C(O)CN1C(=O)/C(=C/c2cccc(Oc3ccccc3)c2)SC1=S | 31.2 µg/mL (≈ 84.1 µM) | 31.2 µg/mL (≈ 84.1 µM) | 31.2 µg/mL (≈ 84.1 µM) | 31.2 µg/mL (≈ 84.1 µM) | 31.2 µg/mL (≈ 84.1 µM)
CCCC(C(=O)O)N1C(=O)/C(=C/c2ccc(Cl)cc2Cl)SC1=S (stereo not given) | 15.6 µg/mL (≈ 40 µM) | 15.6 µg/mL (≈ 40 µM) | 15.6 µg/mL (≈ 40 µM) | 15.6 µg/mL (≈ 40 µM) | 15.6 µg/mL (≈ 40 µM)
CC(C)CC(C(=O)O)N1C(=O)/C(=C/c2ccc(Cl)cc2Cl)SC1=S (stereo not given) | 15.6 µg/mL (≈ 38.6 µM) | 15.6 µg/mL (≈ 38.6 µM) | 15.6 µg/mL (≈ 38.6 µM) | 15.6 µg/mL (≈ 38.6 µM) | 15.6 µg/mL (≈ 38.6 µM)
CC(C(=O)O)N1C(=O)/C(=C/c2ccc(Cl)cc2Cl)SC1=S (stereo not given) |  | 125 µg/mL (≈ 345 µM) | 125 µg/mL (≈ 345 µM) | 125 µg/mL (≈ 345 µM) | 
O=C(O)C(Cc1ccccc1)N1C(=O)/C(=C/c2ccc(Cl)cc2Cl)SC1=S (stereo not given) | 15.6 µg/mL (≈ 35.6 µM) | 15.6 µg/mL (≈ 35.6 µM) | 15.6 µg/mL (≈ 35.6 µM) | 15.6 µg/mL (≈ 35.6 µM) | 15.6 µg/mL (≈ 35.6 µM)
CC(C)C(C(=O)O)N1C(=O)/C(=C/c2ccc(Cl)cc2Cl)SC1=S (stereo not given) | 15.6 µg/mL (≈ 40 µM) | 15.6 µg/mL (≈ 40 µM) | 15.6 µg/mL (≈ 40 µM) | 15.6 µg/mL (≈ 40 µM) | 15.6 µg/mL (≈ 40 µM)
O=C(O)CN1C(=O)/C(=C/c2ccccc2[N+](=O)[O-])SC1=S | 62.5 µg/mL (≈ 193 µM) | 62.5 µg/mL (≈ 193 µM) | 62.5 µg/mL (≈ 193 µM) | 62.5 µg/mL (≈ 193 µM) | 62.5 µg/mL (≈ 193 µM)
O=C(O)CN1C(=O)/C(=C/c2ccc([N+](=O)[O-])cc2)SC1=S | 250 µg/mL (≈ 771 µM) | 250 µg/mL (≈ 771 µM) | 250 µg/mL (≈ 771 µM) | 250 µg/mL (≈ 771 µM) | 250 µg/mL (≈ 771 µM)
CC(C)C(C(=O)O)N1C(=O)/C(=C/c2cccc3ccccc23)SC1=S (stereo not given) | 62.5 µg/mL (≈ 168 µM) | 62.5 µg/mL (≈ 168 µM) | 62.5 µg/mL (≈ 168 µM) | 62.5 µg/mL (≈ 168 µM) | 62.5 µg/mL (≈ 168 µM)
CC(C)C(C(=O)O)N1C(=O)/C(=C/c2ccc(F)cc2)SC1=S (stereo not given) |  | 62.5 µg/mL (≈ 184 µM) | 62.5 µg/mL (≈ 184 µM) | 62.5 µg/mL (≈ 184 µM) | 
CC(C)C(C(=O)O)N1C(=O)/C(=C/c2ccccc2Cl)SC1=S (stereo not given) |  | 62.5 µg/mL (≈ 176 µM) | 62.5 µg/mL (≈ 176 µM) | 62.5 µg/mL (≈ 176 µM) | 
O=C(O)CN1C(=O)/C(=C/C=C/c2ccccc2)SC1=S | 250 µg/mL (≈ 819 µM) | 250 µg/mL (≈ 819 µM) | 250 µg/mL (≈ 819 µM) | 250 µg/mL (≈ 819 µM) | 250 µg/mL (≈ 819 µM)
CCSCC(C(=O)O)N1C(=O)/C(=C/c2ccc(Cl)cc2Cl)SC1=S (stereo not given) | 31.2 µg/mL (≈ 74 µM) | 31.2 µg/mL (≈ 74 µM) | 31.2 µg/mL (≈ 74 µM) | 31.2 µg/mL (≈ 74 µM) | 31.2 µg/mL (≈ 74 µM)
COc1ccc(/C=C2\SC(=S)N(CC(=O)O)C2=O)cc1 | 200 µg/mL (≈ 646 µM) | 250 µg/mL (≈ 808 µM) | 250 µg/mL (≈ 808 µM) | 250 µg/mL (≈ 808 µM) | 250 µg/mL (≈ 808 µM)
O=C(O)CN1C(=O)/C(=C/c2ccnc3ccccc23)SC1=S | 200 µg/mL (≈ 605 µM) | 250 µg/mL (≈ 757 µM) | 500 µg/mL (≈ 1510 µM) | 500 µg/mL (≈ 1510 µM) | 250 µg/mL (≈ 757 µM)
O=C(O)CN1C(=O)/C(=C/C2CCCCC2)SC1=S | 31.2 µg/mL (≈ 109 µM) | 31.2 µg/mL (≈ 109 µM) | 31.2 µg/mL (≈ 109 µM) | 31.2 µg/mL (≈ 109 µM) | 31.2 µg/mL (≈ 109 µM)
O=C(O)C(Cc1ccccc1)N1C(=O)/C(=C/c2ccccc2[N+](=O)[O-])SC1=S (stereo not given) | 125 µg/mL (≈ 302 µM) | 125 µg/mL (≈ 302 µM) | 62.5 µg/mL (≈ 151 µM) | 62.5 µg/mL (≈ 151 µM) | 62.5 µg/mL (≈ 151 µM)
O=C(O)C(Cc1ccccc1)N1C(=O)/C(=C/c2cccc(Oc3ccccc3)c2)SC1=S (stereo not given) | 1.95 µg/mL (≈ 4.22 µM) | 3.9 µg/mL (≈ 8.45 µM) | 3.9 µg/mL (≈ 8.45 µM) | 3.9 µg/mL (≈ 8.45 µM) | 1.95 µg/mL (≈ 4.22 µM)
O=C(O)c1cn(C2CC2)c2cc(N3CCNCC3)c(F)cc2c1=O [CIPROFLOXACIN] |  | 62.5 µg/mL (≈ 189 µM) |  |  | 
CC1(C)S[C@@H]2[C@H](NC(=O)Cc3ccccc3)C(=O)N2[C@H]1C(=O)O [PENICILLIN G] | 31.2 µg/mL (≈ 93.5 µM) | 31.2 µg/mL (≈ 93.5 µM) | 15.6 µg/mL (≈ 46.7 µM) | 31.2 µg/mL (≈ 93.5 µM) | 62.5 µg/mL (≈ 187 µM)
CN[C@H](CC(C)C)C(=O)N[C@H]1C(=O)N[C@@H](CC(N)=O)C(=O)N[C@H]2C(=O)N[C@H]3C(=O)N[C@H](C(=O)N[C@H](C(=O)O)c4cc(O)cc(O)c4-c4cc3ccc4O)[C@H](O)c3ccc(c(Cl)c3)Oc3cc2cc(c3O[C@@H]2O[C@H](CO)[C@@H](O)[C@H](O)[C@H]2O[C@H]2C[C@](C)(N)[C@H](O)[C@H](C)O2)Oc2ccc(cc2Cl)[C@H]1O [VANCOMYCIN] | ≤ 0.97 µg/mL | 1.95 µg/mL (≈ 1.35 µM) | ≤ 0.97 µg/mL | ≤ 0.97 µg/mL | ≤ 0.97 µg/mL
